Screening results as filed in PubChem BioAssay.
This is a sample that favours compounds with a hit; in the whole collection about 3.8% have one here.
KCNQ1 block: blocks the human KCNQ1 potassium channel. P51787. CHO-K1 KCNQ1, FluxOR thallium flux fluorescence; active compounds read high. B-score at 10 µM. 310,000 tested, 1.3% active. AID 2642;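 active means compounds whose thallium flux B-score, printed positive for inhibition, exceeds three library SD while starting fluorescence stays within three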;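 further: channel opened by potassium depolarization with thallium stimulus after 20 min compound exposure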
KCNQ1 act: potentiates or activates the human KCNQ1 potassium channel; B-score at 10 µM; 310,000 tested, 0.35% active; P51787; CHO-K1 KCNQ1, thallium flux FluxOR fluorescence; active compounds read high; AID 2648;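 active means fluorescence ratio B-score, a plate-corrected score, at least three library SD, with initial intensity B-score within 5 SD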
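Test system: CHO-K1 cells stably expressing KCNQ1 / Medium: assay buffer / Also added: depolarizing K+/Tl+ stimulus, K2SO4 and Tl2SO4 each 12.5 mM in 5x stock / Incubation: 90 min dye loading and 20 min compound exposure, both at room temperature / Signal: thallium influx via FluxOR fluorescence, kinetic imaging / Evaluation: B score of baseline-normalized fluorescence ratio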
hERG protect: shields human hERG channel from block by proarrhythmic agents | Q12809 | CHO-hERG, FluxOR thallium flux, dofetilide IC70 present | activation (rescue from dofetilide block), less the hit threshold, % at 10 µM | 310,000 tested, 0.51% active | AID 1511;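 active means activation above the mean of controls blocked by dofetilide plus 5 SD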;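 further: thallium influx through hERG after potassium depolarization seen as dye fluorescence rise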
KCNK9 block: human KCNK9 channel inhibition. Q9NPC2. HEK293 KCNK9, FluxOR thallium flux fluorescence; active compounds read low. B-score at 10 µM. 310,000 tested, 1.2% active. AID 488922;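 active means ratio B-score over 3 SD below the library mean, with starting fluorescence within 5 SD of its mean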;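 further: negative B-score means less thallium flux so channel inhibition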
KCNK3 block: human KCNK3 channel inhibition, primary screen. 340,000 tested, 0.84% active. CHO-KCNK3 thallium flux, FluxOR fluorescence; active compounds read low. B-score at 10 µM. AID 602410;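 active means B-score under library mean minus 4 SD, starting fluorescence ratio at most library mean plus 5 SD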;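 further: more negative B-score means stronger inhibition of thallium flux through KCNK3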
Kir21 block: inhibitors of mouse Kir2.1 inward-rectifier potassium channel; HEK293-Kir2.1, FluxOR thallium flux fluorescence; active compounds read low; B-score at 10 µM; 310,000 tested, 0.85% active; AID 1672;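 active means fluorescence ratio B-score at or below minus 3 SD of library scores, with starting-brightness B-score within 2 SD, cut at about -4.2 in these data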;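 further: channel flux triggered by added potassium and thallium sulfate stimulus; B-score of peak minus minimum fluorescence over baseline after thallium stimulus; more negative B-score means stronger Kir2.1 block with less thallium influx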
KCNK3 inh conf: confirmation of human KCNK3 two-pore domain potassium channel inhibitors. 2,400 tested, 99% active. shares compounds with KCNK3 block. CHO-KCNK3 thallium flux, FluxOR fluorescence; 0% buffer, 100% carvedilol maximal block. ratio percent of control, % at 10 µM. AID 651638;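 active means ratio percent of control, averaged over triplicates, above buffer control mean plus 5 SD, cut at about 64% in these data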;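 further: ratio is the fluorescence rise from min to max over baseline after thallium stimulus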
KCNK3 uninduced: KCNK3 inhibitor counter-screen hit in non-induced cells; 2,400 tested, 40% active; non-induced KCNK3 parental cells, FluxOR thallium flux; active compounds read low; AID 651747; shares compounds with KCNK3 block; thallium flux ratio (lower = more inhibition) at 10 µM;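 active means thallium flux ratio, averaged over three wells, more than 5 SD below the buffer control mean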;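 further: host cells are CHO cells without KCNK3 induction; ratio is peak minus trough fluorescence over baseline then normalized to buffer controls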
* hit, by the source's call; i = inactive; · = not tested or not shown.

SMILES	KCNQ1 block	KCNQ1 act	hERG protect	KCNK9 block	KCNK3 block	Kir21 block	KCNK3 inh conf	KCNK3 uninduced
O=C(Cc1ccc(F)cc1)Nc1nc(-c2ccc(F)c(F)c2)cs1	i	i	-3.6	i	-11*	-0.02	130.0*	i
COc1ccc(C(C)NC(=O)c2ccccc2)cc1 (configuration not stated)	i	i	-8.2	i	i	-0.04	·	·
Cc1cc(CN2CCOCC2)c(O)c(C2(C)CCCCC2)c1	i	i	-6.8	i	-9.68*	0.34	108.3*	i
CCCCN(Cc1ccco1)C(=O)C1CCCN(c2ncnc3c2nc2n3CCCCC2)C1 (configuration not stated)	i	i	-15.2	i	-11.4*	0.08	97.0*	i
COc1ccccc1NC(=S)NNC(=O)c1ccc(Cl)cc1Cl	i	i	-0.5	i	i	-0.23	·	·
Cc1sc2ncnc(N3CCN(Cc4ccccc4)CC3)c2c1-c1ccccc1	i	57*	-13.2	i	-9.62*	0.05	111.7*	0.158*
CCOc1ccccc1CN1C(=O)C2(OCCO2)c2ccccc21	i	i	-2.3	i	-9.67*	-0.59	108.3*	i
O=C(O)c1ccccc1-c1nc2ccccc2[nH]1	i	i	-2.9	i	i	-0.05	·	·
CSc1ccccc1C(=O)N(C)C(c1ccccc1)c1ccccc1	i	i	-12.7	i	-9.11*	-2.33	107.7*	i
O=C(CN(Cc1ccco1)C(=O)c1ccc([N+](=O)[O-])cc1)Nc1ccccc1C(F)(F)F	·	·	·	·	i	·	·	·
CSc1ccc(C2Nc3cccc4cccc(c34)N2)cc1	6*	i	-11.1	i	-8.84*	-1.17	111.7*	i
CC(C)n1ncc2c(C(=O)Nc3cccc(C#N)c3)cc(C3CC3)nc21	·	·	·	·	-11.7*	·	117.7*	0.132*
Cc1ccccc1NC(=O)/C(C#N)=C/c1ccsc1	i	i	-5.7	i	i	0.84	·	·
C/C(N)=C(/C#N)C(=O)COC(=O)c1cccc(O)c1	i	i	-12.1	i	i	0.48	·	·
Cc1nnc(Nc2ccc(C(=O)N3CCOCC3)cc2)c2ccccc12	i	i	-11.9	i	i	-2.67	·	·
O=C(O)c1ccnc(Cl)c1	i	i	-8.3	i	i	-0.59	·	·
CCCn1c(SCC(=O)N2CCN(c3ccc(OC)cc3)CC2)nc2c1c(=O)n(C)c(=O)n2C	i	i	-18.8	i	i	0.25	·	·
Cc1c(C)c(C)c(S(=O)(=O)N2CCSCC2)c(C)c1C	i	i	-7.1	i	i	1.43	·	·
COc1cc(/C=C/C(=O)OCC(=O)N2CCC(C)CC2)ccc1O	i	i	-8.2	i	i	0.19	·	·
CCOC(=O)c1c(NC(=O)Cn2c(C)nc3ccccc32)sc2c1CCC2	i	i	-16.9	i	-9.36*	0.5	102.0*	i
CCOc1ccc(S(=O)(=O)Nc2cc(Cl)ccc2O)cc1	i	i	-14.3	i	i	-2.57	·	·
O=C(COC(=O)c1cc(S(=O)(=O)N2CCCCC2)ccc1Cl)NC1CCS(=O)(=O)C1 (configuration not stated)	·	·	·	·	i	·	·	·
CC(/C=C1\SC(=S)N(NC(=O)c2ccccc2C)C1=O)=C\c1ccccc1	i	i	-9.0	i	i	0.54	·	·
COc1ccc(OC)c(CCNC(=O)c2ccc3c(=O)[nH]c4c(C(=O)NC(C)C)sc(=S)n4c3c2)c1	10*	i	-32.7	i	-11.4*	0.01	128.7*	i
CC(=O)NC(CC(=O)Nc1nc(-c2ccc(N(C)S(C)(=O)=O)cc2)cs1)c1ccccc1 (configuration not stated)	i	i	-13.8	i	-10.5*	0.19	59.0*	i
SMILES	KCNQ1 block	KCNQ1 act	hERG protect	KCNK9 block	KCNK3 block	Kir21 block	KCNK3 inh conf	KCNK3 uninduced
O=C(OCC#CCSc1nc2ccccc2o1)c1cc2ccccc2o1	i	i	-8.6	i	-10.8*	2.62	104.7*	0.153*
COc1cccc(OCc2nc(-c3cccc([N+](=O)[O-])c3)no2)c1	i	i	-6.9	i	-9.97*	0.74	99.0*	i
O=C(COc1ccc([N+](=O)[O-])cc1)N/N=C/c1cc([N+](=O)[O-])ccc1N1CCOCC1	i	i	-2.9	i	i	0.13	·	·
O=C(Nc1cc(Cl)ccc1N1CCCCC1)c1cccs1	i	i	-2.4	-7.25*	-13.6*	-0.95	128.3*	0.12*
COCCCN(C(=S)Nc1cc(Cl)cc(Cl)c1)C(C)c1ccccn1 (configuration not stated)	8*	i	-8.0	i	-10.7*	1.31	123.0*	0.158*
Cc1nn(-c2cccc(C(F)(F)F)c2)c(=O)c2ccccc12	i	i	-3.4	i	-8.97*	1.53	114.3*	0.16*
CSc1ccc(CN(C)C(C)C(=O)Nc2ccc(F)c(F)c2F)cc1 (configuration not stated)	i	i	-20.8	i	i	-2.23	·	·
CCN(CC)c1nc(-c2ccc(C(=O)NN)cc2)nc(-c2ccc(C(=O)NN)cc2)n1	i	i	-0.7	i	-8.82*	-0.37	52.3*	i
O=C(Nc1cccnc1)c1cc(-c2cccc(Cl)c2)on1	i	i	-1.8	i	i	-1.38	·	·
COC(=O)C(Cc1csc2ccc(Cl)cc12)NC(=O)c1ccc(Cl)cc1 (configuration not stated)	i	i	4.0	i	-10.4*	-0.6	140.3*	0.145*
Cc1nc(N2CCN(c3ccccn3)CC2)c2c(C)c(C(=O)N3CCN(c4cccc(Cl)c4)CC3)sc2n1	i	i	-25.0	i	-9.36*	-0.01	97.3*	i
O=C(COn1nnc2ccc(S(=O)(=O)N3CCOCC3)cc21)Nc1c(F)c(F)c(F)c(F)c1F	i	i	-11.1	-7.44*	-8.81*	-1.25	87.0*	i
COc1cc(C(=O)N/N=C/c2ccc3c(c2)c2ccccc2n3C)ccc1O	i	i	-21.1	i	-11.1*	2.21	99.7*	i
CCOc1ccccc1NC(=O)C(OC(=O)c1ccc(NC(=O)CC#N)cc1)c1ccccc1 (configuration not stated)	8*	i	-26.2	i	-10.2*	1.86	124.7*	0.134*
